Data: ChEMBL document CHEMBL4376812 (J Med Chem, 2019)
Blank lines part the entries; values can stand above or below the compound they belong to. The source made the active and inactive calls. The calls are words filed in the database; no cut-off is given here.

How the values were obtained:
[1] = target: T1, Tyrosine-protein kinase JAK3 (Homo sapiens, UniProt P52333); experiment: Inhibition of fluorescein labeled probe binding to human recombinant JAK3 JH1 domain incubated for 1 hr by HTRF assay
T1 sequence (P52333 whole entry): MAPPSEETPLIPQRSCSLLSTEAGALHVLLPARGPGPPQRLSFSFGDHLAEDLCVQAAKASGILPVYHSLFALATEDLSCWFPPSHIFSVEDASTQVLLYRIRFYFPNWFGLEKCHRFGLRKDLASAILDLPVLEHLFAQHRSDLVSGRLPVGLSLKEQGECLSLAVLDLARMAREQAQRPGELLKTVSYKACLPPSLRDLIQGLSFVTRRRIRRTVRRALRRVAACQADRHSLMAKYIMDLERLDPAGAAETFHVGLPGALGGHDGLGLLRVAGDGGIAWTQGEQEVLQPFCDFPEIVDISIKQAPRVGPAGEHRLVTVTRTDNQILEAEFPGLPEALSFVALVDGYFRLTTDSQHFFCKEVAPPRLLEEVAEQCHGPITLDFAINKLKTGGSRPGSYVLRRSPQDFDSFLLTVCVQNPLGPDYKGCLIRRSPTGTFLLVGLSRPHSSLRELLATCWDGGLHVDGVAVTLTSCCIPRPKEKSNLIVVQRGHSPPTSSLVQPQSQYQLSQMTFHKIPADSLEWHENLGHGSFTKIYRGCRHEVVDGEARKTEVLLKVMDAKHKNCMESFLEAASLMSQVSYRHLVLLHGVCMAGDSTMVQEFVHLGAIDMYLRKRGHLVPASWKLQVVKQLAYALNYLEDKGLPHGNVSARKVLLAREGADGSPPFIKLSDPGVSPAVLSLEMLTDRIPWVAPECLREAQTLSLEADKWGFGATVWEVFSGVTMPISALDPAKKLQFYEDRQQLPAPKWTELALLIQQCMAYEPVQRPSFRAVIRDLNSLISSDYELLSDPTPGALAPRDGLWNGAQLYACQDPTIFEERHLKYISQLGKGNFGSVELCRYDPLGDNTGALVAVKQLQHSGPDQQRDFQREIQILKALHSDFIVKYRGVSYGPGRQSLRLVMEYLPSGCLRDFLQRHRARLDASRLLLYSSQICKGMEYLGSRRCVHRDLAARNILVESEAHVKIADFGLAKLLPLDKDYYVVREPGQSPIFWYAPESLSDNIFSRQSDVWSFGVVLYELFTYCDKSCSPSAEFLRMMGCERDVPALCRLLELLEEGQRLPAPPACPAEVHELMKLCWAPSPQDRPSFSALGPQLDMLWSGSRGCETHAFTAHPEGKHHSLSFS
How it was run: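 HTRF competition binding assay: displacement of a fluorescent probe from human recombinant JAK3 JH1 domain. IC50 for 50% inhibition of HTRF signal derived by nonlinear regression.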

[2] = target: Tyrosine-protein kinase JAK2 (Homo sapiens, UniProt O60674); experiment: Inhibition of JAK2 in GM-CSF-stimulated human TF-1 cells; assay type: cell-based
Sequence of Tyrosine-protein kinase JAK2 (O60674 whole entry): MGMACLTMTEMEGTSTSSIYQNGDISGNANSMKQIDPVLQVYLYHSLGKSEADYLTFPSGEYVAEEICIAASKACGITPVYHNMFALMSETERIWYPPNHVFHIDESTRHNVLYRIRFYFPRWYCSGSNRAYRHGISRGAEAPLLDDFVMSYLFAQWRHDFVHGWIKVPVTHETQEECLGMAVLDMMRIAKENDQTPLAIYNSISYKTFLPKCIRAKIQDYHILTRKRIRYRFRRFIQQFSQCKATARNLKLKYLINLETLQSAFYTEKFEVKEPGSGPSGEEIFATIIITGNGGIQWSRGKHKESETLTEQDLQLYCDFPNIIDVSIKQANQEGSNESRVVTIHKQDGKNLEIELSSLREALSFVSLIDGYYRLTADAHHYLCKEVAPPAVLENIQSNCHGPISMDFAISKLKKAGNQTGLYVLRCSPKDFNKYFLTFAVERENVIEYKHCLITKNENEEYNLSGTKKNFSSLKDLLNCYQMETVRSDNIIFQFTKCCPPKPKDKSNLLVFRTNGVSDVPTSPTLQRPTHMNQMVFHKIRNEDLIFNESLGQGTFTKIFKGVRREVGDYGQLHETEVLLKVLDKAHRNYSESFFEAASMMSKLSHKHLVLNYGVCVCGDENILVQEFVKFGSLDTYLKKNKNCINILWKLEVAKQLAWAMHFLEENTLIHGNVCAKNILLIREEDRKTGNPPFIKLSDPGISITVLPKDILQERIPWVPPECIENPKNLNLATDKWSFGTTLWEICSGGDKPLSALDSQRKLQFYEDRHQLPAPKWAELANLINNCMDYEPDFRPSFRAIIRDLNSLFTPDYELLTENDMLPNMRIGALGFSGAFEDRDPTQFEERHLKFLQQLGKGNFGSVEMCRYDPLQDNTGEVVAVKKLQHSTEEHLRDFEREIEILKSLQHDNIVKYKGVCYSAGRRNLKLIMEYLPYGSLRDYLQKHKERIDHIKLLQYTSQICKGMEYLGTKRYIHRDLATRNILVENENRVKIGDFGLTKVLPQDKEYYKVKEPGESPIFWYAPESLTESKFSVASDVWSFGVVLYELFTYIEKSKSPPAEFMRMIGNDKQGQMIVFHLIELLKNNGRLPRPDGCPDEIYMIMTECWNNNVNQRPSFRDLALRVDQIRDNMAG

JAK3/JAK1 = JAK3/JAK1 (Homo sapiens, UniProt P23458+P52333); experiment: Inhibition of JAK1/JAK3 in human PBMC assessed as decrease in IL2-induced STAT5 phosphorylation in CD3+ T cells preincubated for 1 hr followed by stimulation with IL2 for 15 mins by flow cytometry; assay type: cell-based
Sequence of JAK3/JAK1 (P23458 whole entry, one chain of several): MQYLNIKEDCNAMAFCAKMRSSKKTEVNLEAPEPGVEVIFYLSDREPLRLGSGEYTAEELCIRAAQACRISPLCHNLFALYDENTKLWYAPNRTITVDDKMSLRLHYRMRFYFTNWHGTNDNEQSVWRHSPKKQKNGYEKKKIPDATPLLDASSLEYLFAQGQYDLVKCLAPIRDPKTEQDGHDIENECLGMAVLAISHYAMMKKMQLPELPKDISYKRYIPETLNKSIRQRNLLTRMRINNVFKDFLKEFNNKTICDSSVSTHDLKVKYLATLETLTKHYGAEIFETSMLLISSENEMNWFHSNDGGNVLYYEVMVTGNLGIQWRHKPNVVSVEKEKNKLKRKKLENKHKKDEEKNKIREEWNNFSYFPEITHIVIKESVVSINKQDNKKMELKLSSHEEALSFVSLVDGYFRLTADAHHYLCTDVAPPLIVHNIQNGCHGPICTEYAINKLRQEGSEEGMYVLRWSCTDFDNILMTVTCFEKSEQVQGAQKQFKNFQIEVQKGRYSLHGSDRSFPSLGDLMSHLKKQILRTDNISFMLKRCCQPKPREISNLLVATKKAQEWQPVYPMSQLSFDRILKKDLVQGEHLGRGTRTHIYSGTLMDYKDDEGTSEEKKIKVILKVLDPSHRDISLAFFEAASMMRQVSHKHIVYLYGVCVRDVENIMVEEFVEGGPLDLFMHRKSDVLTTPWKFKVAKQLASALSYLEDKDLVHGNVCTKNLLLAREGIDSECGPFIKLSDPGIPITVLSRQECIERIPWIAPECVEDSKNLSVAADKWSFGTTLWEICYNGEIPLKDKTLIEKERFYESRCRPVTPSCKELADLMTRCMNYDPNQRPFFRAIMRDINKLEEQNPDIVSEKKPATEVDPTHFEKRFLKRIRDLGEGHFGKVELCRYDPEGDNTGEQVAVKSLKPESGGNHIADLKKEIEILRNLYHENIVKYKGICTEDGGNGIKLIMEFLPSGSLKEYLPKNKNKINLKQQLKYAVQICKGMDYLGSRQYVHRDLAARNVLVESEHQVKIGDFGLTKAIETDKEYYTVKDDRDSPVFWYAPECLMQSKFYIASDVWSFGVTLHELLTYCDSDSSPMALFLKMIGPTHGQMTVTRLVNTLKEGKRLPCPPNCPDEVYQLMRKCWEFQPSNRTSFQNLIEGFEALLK
How it was run: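 Human cytokine signalling assay: IL-2 stimulation (JAK1/JAK3), with STAT5 phosphorylation in CD3⁺ T-cells measured as the end point. Read as IC50; mean of at least three separate experiments.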

[3] = target: Non-receptor tyrosine-protein kinase TYK2 (Homo sapiens, UniProt P29597); experiment: Inhibition of TYK2 in human whole blood assessed as decrease in IFNalpha-induced STAT5 phosphorylation preincubated for 1 hr followed by stimulation with IFN-alpha for 15 mins by fluorescence analysis; assay type: tissue-based
Sequence of Non-receptor tyrosine-protein kinase TYK2 (Homo sapiens, UniProt P29597) (P29597 whole entry): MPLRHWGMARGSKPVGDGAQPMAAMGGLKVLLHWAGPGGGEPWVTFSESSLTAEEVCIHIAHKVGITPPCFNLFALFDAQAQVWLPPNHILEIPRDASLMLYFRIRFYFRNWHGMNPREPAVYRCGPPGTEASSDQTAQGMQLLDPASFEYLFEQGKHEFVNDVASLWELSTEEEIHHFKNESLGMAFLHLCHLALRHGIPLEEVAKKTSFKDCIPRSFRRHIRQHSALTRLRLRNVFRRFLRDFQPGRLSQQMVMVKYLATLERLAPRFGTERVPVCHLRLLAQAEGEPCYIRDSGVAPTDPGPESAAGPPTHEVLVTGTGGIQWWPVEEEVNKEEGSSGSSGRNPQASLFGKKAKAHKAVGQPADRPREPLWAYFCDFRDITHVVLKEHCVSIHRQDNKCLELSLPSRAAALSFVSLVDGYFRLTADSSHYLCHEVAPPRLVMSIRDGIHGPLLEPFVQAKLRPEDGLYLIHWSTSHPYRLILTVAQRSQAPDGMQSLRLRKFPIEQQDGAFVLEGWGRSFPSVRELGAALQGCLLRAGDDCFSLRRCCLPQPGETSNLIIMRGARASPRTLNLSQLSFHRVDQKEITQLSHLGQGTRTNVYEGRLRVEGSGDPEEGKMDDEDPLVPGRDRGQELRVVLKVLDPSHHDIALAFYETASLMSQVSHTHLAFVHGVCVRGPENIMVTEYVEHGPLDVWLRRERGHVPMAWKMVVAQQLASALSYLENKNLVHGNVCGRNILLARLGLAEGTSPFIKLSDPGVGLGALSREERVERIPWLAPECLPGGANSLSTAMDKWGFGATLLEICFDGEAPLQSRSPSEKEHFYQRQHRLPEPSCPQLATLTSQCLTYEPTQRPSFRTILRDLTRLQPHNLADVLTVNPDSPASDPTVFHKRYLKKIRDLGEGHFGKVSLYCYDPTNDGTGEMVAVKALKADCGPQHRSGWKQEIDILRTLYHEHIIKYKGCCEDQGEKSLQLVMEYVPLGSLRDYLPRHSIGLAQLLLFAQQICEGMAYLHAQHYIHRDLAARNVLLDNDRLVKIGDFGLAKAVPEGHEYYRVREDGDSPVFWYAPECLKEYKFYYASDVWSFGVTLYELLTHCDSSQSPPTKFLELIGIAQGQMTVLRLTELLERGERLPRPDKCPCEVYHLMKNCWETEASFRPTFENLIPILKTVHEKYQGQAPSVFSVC
How it was run: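 Human whole blood stimulated with IFNα; STAT5 phosphorylation was read in cells by staining and flow cytometry. IC50 from dose–response; mean of at least three experiments.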

JAK1/TYK2 = JAK1/TYK2 (Homo sapiens, UniProt P23458+P29597); experiment: Inhibition of JAK1/TYK2 in human Kit225 T cells assessed as inhibition of STAT phosphorylation by luciferase reporter assay; assay type: cell-based
Sequence of JAK1/TYK2 (P23458 whole entry): as the sequence (P23458 whole entry, one chain of several) above
Sequence of JAK1/TYK2 (P29597 whole entry): as the sequence (P29597 whole entry) above
How it was run: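 T-cells carrying a stably integrated STAT-dependent luciferase reporter were stimulated with IFNα or IL-23 to measure TYK2/JAK1-dependent signalling. Dose–response curves gave IC50.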

[4] = Permeability coefficient, Kp across basolateral to apical side in human Caco2 cells; assay type: ADME, cell-based; conditions: Caco-2, read-out: permeability
How it was run: (§1)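 Caco-2 monolayer permeability measured in both directions, apical-to-basal and basal-to-apical, reported as Pc in nm/s. An efflux ratio was calculated from the two directions.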

[5] = Permeability coefficient, Kp across apical to basolateral side in human Caco2 cells; assay type: ADME, cell-based; conditions: Caco-2, read-out: permeability; how it was run: as §1
[6] = target: Voltage-gated inwardly rectifying potassium channel KCNH2 (Homo sapiens, UniProt Q12809); experiment: Inhibition of human ERG by in vitro ion channel flux assay
[7] = target: Non-receptor tyrosine-protein kinase TYK2 (Mus musculus, UniProt Q9R117); experiment: Inhibition of TYK2 in mouse whole blood assessed as decrease in IFNalpha-induced STAT1 phosphorylation preincubated for 1 hr followed by stimulation with IFN-alpha for 15 mins by fluorescence analysis; assay type: tissue-based
Sequence of Non-receptor tyrosine-protein kinase TYK2 (Mus musculus, UniProt Q9R117) (Q9R117 whole entry): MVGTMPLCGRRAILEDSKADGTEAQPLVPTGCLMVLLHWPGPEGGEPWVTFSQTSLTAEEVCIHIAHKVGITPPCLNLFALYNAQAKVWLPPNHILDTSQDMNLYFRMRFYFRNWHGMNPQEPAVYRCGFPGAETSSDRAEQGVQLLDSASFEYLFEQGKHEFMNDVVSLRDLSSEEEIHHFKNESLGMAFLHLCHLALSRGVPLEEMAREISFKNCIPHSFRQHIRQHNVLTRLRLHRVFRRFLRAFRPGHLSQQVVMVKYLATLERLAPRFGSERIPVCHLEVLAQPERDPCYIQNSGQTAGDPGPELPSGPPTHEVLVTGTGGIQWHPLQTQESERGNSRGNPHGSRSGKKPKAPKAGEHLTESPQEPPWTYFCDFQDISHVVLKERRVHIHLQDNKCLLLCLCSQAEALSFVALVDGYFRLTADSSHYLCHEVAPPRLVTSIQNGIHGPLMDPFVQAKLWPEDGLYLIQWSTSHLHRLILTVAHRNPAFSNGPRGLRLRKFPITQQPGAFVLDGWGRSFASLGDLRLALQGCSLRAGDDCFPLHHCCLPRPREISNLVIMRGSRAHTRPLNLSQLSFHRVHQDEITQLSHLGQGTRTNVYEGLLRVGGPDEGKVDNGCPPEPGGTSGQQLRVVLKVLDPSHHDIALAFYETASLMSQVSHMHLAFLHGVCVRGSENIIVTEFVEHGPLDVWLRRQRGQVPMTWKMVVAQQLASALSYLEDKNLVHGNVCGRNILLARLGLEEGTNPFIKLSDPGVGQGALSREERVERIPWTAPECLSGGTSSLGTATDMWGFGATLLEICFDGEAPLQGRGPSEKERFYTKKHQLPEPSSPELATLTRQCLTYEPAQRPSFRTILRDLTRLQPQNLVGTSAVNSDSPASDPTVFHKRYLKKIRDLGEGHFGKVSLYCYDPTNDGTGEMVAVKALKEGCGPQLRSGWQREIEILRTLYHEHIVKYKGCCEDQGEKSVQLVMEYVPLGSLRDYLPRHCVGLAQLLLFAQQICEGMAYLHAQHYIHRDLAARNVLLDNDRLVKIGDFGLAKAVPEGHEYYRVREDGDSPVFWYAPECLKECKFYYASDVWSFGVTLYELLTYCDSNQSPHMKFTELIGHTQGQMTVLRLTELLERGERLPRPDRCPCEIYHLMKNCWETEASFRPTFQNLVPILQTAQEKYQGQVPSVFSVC
How it was run: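 Mouse whole blood stimulated with IFNα; STAT1 phosphorylation was measured by cellular staining and flow cytometry. Read as IC50.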

[8] = Metabolic stability in mouse liver microsomes assessed as compound remaining incubated for 10 mins; assay type: ADME, Microsome; conditions: read-out: Stability
How it was run: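 Mouse liver microsomal stability, reported as percent of parent remaining after a 10 min incubation. Values are means of at least three experiments unless otherwise noted.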

[9] = Metabolic stability in mouse liver microsomes assessed as half life; assay type: ADME, Microsome
How it was run: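 Liver microsomes from human, rat, mouse, dog, cynomolgus monkey and rabbit were incubated with compound. Stability is reported as half-life (T1/2, min). Values are means of at least three separate experiments.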

Homo sapiens [10] = organism: Homo sapiens; experiment: Selectivity ratio of IC50 for JAK1/JAK3 in human PBMC assessed as decrease in IL2-induced STAT5 phosphorylation in CD3+ T cells to IC50 for TYK2 JH2 domain in human PBMC assessed as decrease in IFNalpha-induced STAT5 phosphorylation; assay type: cell-based; conditions: tested as the 2H-labelled form
How it was run: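 Human PBMC were stimulated with IL-2 (JAK1/JAK3) or IFNα (TYK2), and STAT5 phosphorylation in CD3⁺ T-cells was the end point. The ratio is IL-2 IC50 over IFNα IC50, with means from at least three separate experiments.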

Homo sapiens [11] = organism: Homo sapiens; experiment: Selectivity ratio of IC50 for JAK2 in GM-CSF-stimulated human TF-1 cells to IC50 for TYK2 JH2 domain in human PBMC assessed as decrease in IFNalpha-induced STAT5 phosphorylation; conditions: tested as the 2H-labelled form
Homo sapiens [12] = organism: Homo sapiens; experiment: Selectivity ratio of IC50 for c-kit (unknown origin) to IC50 for His-tagged recombinant human TYK2 pseudokinase JH2 domain (575-869 residues) incubated for 1 hr by HTRF assay; conditions: tested as the 2H-labelled form
Mus musculus [13] = experiment: Protection against IL23-induced acanthosis C57BL/6 mouse assessed as inhibition in epidermal hyperplasia compound dosed orally via gavage bid for 9 days with first dose given prior to first IL23 challenge and twice a day thereafter by H and E staining based analysis; assay type: functional, organism-based; conditions: tested as the 2H-labelled form
How it was run: (§2)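 IL-23 was injected intradermally and repeatedly into mouse ears. Compound was dosed orally twice daily for 9 days in EtOH:TPGS:PEG300 (5:5:90), at 7.5, 15 or 30 mg/kg. Histological scoring covered epidermal hyperplasia and inflammatory infiltration. Eight mice per group; means ± SEM; one-way ANOVA.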

Mus musculus [14] = experiment: Protection against IL23-induced acanthosis C57BL/6 mouse assessed as inhibition in IL-12 mRNA expression in ear skin compound dosed orally via gavage bid for 9 days with first dose given prior to first IL23 challenge and twice a day thereafter by qRT-PCR analysis; assay type: functional, organism-based; conditions: tested as the 2H-labelled form
How it was run: (§3)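 IL-23 was injected intradermally and repeatedly into mouse ears to induce psoriasis-like acanthosis. Compound was given orally twice daily for 9 days in EtOH:TPGS:PEG300 (5:5:90), at 7.5, 15 and 30 mg/kg. Skin biopsies were analysed for cytokine transcripts (IL-17A, IL-21, IL-12/IL-23 subunits) by quantitative PCR. Eight mice per group.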

Mus musculus [15] = experiment: Protection against IL23-induced acanthosis C57BL/6 mouse assessed as inhibition in IL-21 mRNA expression in ear skin compound dosed orally via gavage bid for 9 days with first dose given prior to first IL23 challenge and twice a day thereafter by qRT-PCR analysis; assay type: functional, organism-based; conditions: tested as the 2H-labelled form; how it was run: as §3
Mus musculus [16] = experiment: Protection against IL23-induced acanthosis C57BL/6 mouse assessed as inhibition of inflammatory cellular infiltration at 30 mg/kg, po via gavage bid for 9 days with first dose given prior to first IL23 challenge and twice a day thereafter by H and E staining based analysis; assay type: functional, organism-based; conditions: tested as the 2H-labelled form
How it was run: (§4)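 IL-23 was injected intradermally into mouse ears repeatedly to drive acanthosis. Test agent was given orally twice daily for 9 days at 7.5, 15 or 30 mg/kg in EtOH:TPGS:PEG300 (5:5:90), with an anti-IL-23 adnectin as positive control. Epidermal hyperplasia and cellular infiltration were scored histologically. Eight mice per group; means ± SEM; one-way ANOVA.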

Mus musculus [17] = experiment: Protection against IL23-induced acanthosis C57BL/6 mouse assessed as reduction in ear swelling at 30 mg/kg, po via gavage bid for 9 days with first dose given prior to first IL23 challenge and twice a day thereafter by caliper method; assay type: functional, organism-based; conditions: tested as the 2H-labelled form
Mus musculus [18] = experiment: Protection against IL23-induced acanthosis in C57BL/6 mouse assessed as reduction in ear swelling compound dosed orally via gavage bid for 9 days with first dose given prior to first IL23 challenge and twice a day thereafter by caliper method; assay type: functional, organism-based; conditions: tested as the 2H-labelled form
Mus musculus [19] = experiment: Protection against IL23-induced acanthosis C57BL/6 mouse assessed as inhibition in IL-17A mRNA expression in ear skin compound dosed orally via gavage bid for 9 days with first dose given prior to first IL23 challenge and twice a day thereafter by qRT-PCR analysis; assay type: functional, organism-based; conditions: tested as the 2H-labelled form
How it was run: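 Mice given repeated intradermal IL-23 injections into the ears to induce acanthosis. Oral dosing twice daily for 9 days at 7.5, 15 or 30 mg/kg in 5:5:90 EtOH:TPGS:PEG300 vehicle; anti-IL-23 adnectin served as positive control. Skin biopsies analysed by quantitative PCR for IL-17A expression. Eight mice per group; means ± SEM; one-way ANOVA.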

Mus musculus [20] = experiment: Protection against IL23-induced acanthosis C57BL/6 mouse assessed as inhibition in IL-23 mRNA expression in ear skin compound dosed orally via gavage bid for 9 days with first dose given prior to first IL23 challenge and twice a day thereafter by qRT-PCR analysis; assay type: functional, organism-based; conditions: tested as the 2H-labelled form; how it was run: as §3
Mus musculus [21] = experiment: Protection against IL23-induced acanthosis C57BL/6 mouse assessed as inhibition in epidermal hyperplasia at 30 mg/kg, po via gavage bid for 9 days with first dose given prior to first IL23 challenge and twice a day thereafter by H and E staining based analysis; assay type: functional, organism-based; conditions: tested as the 2H-labelled form; how it was run: as §2
Mus musculus [22] = experiment: Protection against IL23-induced acanthosis C57BL/6 mouse assessed as inhibition of inflammatory cellular infiltration compound dosed orally via gavage bid for 9 days with first dose given prior to first IL23 challenge and twice a day thereafter by H and E staining based analysis; assay type: functional, organism-based; conditions: tested as the 2H-labelled form; how it was run: as §4
Mus musculus [23] = experiment: Protection against IL23-induced acanthosis C57BL/6 mouse assessed as reduction in ear swelling at 15 mg/kg, po via gavage bid for 9 days with first dose given prior to first IL23 challenge and twice a day thereafter by caliper method; assay type: functional, organism-based; conditions: tested as the 2H-labelled form

SMILES: [2H]C([2H])([2H])NC(=O)c1nnc(Nc2ccccn2)cc1Nc1ccccc1S(C)(=O)=O
IC50 [1]: > 10000 nM | IC50 [2]: 2700 nM | IC50 (JAK3/JAK1): 5700 nM

SMILES: CNC(=O)c1nnc(Nc2ccccn2)cc1Nc1ccccc1S(C)(=O)=O
Ratio IC50 (Homo sapiens [10]): 210 | Ratio IC50 (Homo sapiens [11]): 270 | Ratio IC50 (Homo sapiens [12]): 690

SMILES: CNC(=O)c1nnc(NC(=O)C2CC2)cc1Nc1cccc(-c2ncn(C)n2)c1OC
Activity (Mus musculus [13]): Dose-dependent effect | Activity (Mus musculus [14]): Dose-dependent effect | Activity (Mus musculus [15]): Dose-dependent effect | Activity (Mus musculus [16]): Active | Activity (Mus musculus [17]): Active | Activity (Mus musculus [18]): Dose-dependent effect | Activity (Mus musculus [19]): Dose-dependent effect | Activity (Mus musculus [20]): Dose-dependent effect | Activity (Mus musculus [21]): Active | Activity (Mus musculus [22]): Dose-dependent effect | Activity (Mus musculus [23]): Active

Further lines, with some results ahead:

IC50 [3]: 62 nM | IC50 (JAK1/TYK2): 30 nM | Papp B→A [4]: 26 ×10⁻⁶ cm/s | Papp A→B [5]: < 1.5 ×10⁻⁶ cm/s
SMILES: CNC(=O)c1cnc(Nc2cc(C)c(F)cn2)cc1Nc1cccc(C(N)=O)c1OC

IC50 [3]: 69 nM | IC50 [7]: 700 nM | IC50 (JAK1/TYK2): 12 nM | remaining at 10 min [8]: 78% | Papp A→B [5]: 1.6 ×10⁻⁶ cm/s
SMILES: CNC(=O)c1cnc(Nc2ccc(C(F)(F)F)cn2)cc1Nc1cccc(-c2ncn(C)n2)c1OC
IC50 [6]: 16000 nM

IC50 [3]: 13 nM | half-life [9]: > 2 h | IC50 [7]: 100 nM | IC50 (JAK1/TYK2): 8 nM | remaining at 10 min [8]: 89% | Papp A→B [5]: < 1.5 ×10⁻⁶ cm/s
SMILES: [2H]C([2H])([2H])NC(=O)c1cnc(NC(=O)C2CC2)cc1Nc1cccc(-c2ncn(C)n2)c1OC

IC50 [3]: 19 nM | IC50 [7]: 730 nM | IC50 (JAK1/TYK2): 12 nM | remaining at 10 min [8]: 73% | Papp A→B [5]: < 1.5 ×10⁻⁶ cm/s
SMILES: CNC(=O)c1cnc(Nc2cc(C)nc(C)n2)cc1Nc1cccc(-c2ncn(C)n2)c1OC
